The source of these data is ChEMBL document CHEMBL1155998, “Design and synthesis of piperazinylpyrimidinones as novel selective 5-HT(2C) agonists” (Bioorg Med Chem Lett, 2009).

Series [1] deals with Canis familiaris. Put plainly: Increase of urethral pressure in iv dosed dog. It counts as functional, Canis lupus familiaris, Urethra. The procedure, abridged: (§1)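 Anaesthetised dogs, two animals, in a urethral function model. Compound was given by intravenous infusion. Peak urethral pressure was recorded as % increase, alongside measured free plasma concentrations.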
The test system of series [2] is Canis familiaris. Put plainly: Free plasma concentration in iv dosed dog. The series is classed as ADME, organism-based, Canis lupus familiaris. To be noted: in vivo. The procedure, abridged:
as §1

The target of series [3] is D(3) dopamine receptor (Homo sapiens) (UniProt P35462). Put plainly: Binding affinity to dopamine D3 receptor.
Sequence of D(3) dopamine receptor (Homo sapiens) (P35462 whole entry): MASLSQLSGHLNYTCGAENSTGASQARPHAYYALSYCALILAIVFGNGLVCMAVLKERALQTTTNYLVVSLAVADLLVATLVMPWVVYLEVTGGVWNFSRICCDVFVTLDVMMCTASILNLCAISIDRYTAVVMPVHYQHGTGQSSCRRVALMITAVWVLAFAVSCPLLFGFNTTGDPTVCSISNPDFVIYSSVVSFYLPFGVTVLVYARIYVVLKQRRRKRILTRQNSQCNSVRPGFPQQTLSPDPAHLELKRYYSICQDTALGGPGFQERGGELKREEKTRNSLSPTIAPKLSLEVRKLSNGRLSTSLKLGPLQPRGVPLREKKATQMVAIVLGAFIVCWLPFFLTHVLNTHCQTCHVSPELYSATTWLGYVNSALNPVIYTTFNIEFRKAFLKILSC
Series [4] in a line: Binding affinity to calcium ion channel at L-verapamil site.
Series [5] concerns the target 5-hydroxytryptamine receptor 2A (Homo sapiens, UniProt P28223). The series is described as follows: Agonist activity at human recombinant 5HT2A receptor transfected in CHO K1 cells assessed as calcium mobilisation by FLIPR assay. The series is classed as functional, cell-based.
The target in series [6] is Voltage-gated inwardly rectifying potassium channel KCNH2 (Homo sapiens, UniProt Q12809). Put plainly: Binding affinity to human ERG.
Sequence of Voltage-gated inwardly rectifying potassium channel KCNH2 (Q12809 whole entry): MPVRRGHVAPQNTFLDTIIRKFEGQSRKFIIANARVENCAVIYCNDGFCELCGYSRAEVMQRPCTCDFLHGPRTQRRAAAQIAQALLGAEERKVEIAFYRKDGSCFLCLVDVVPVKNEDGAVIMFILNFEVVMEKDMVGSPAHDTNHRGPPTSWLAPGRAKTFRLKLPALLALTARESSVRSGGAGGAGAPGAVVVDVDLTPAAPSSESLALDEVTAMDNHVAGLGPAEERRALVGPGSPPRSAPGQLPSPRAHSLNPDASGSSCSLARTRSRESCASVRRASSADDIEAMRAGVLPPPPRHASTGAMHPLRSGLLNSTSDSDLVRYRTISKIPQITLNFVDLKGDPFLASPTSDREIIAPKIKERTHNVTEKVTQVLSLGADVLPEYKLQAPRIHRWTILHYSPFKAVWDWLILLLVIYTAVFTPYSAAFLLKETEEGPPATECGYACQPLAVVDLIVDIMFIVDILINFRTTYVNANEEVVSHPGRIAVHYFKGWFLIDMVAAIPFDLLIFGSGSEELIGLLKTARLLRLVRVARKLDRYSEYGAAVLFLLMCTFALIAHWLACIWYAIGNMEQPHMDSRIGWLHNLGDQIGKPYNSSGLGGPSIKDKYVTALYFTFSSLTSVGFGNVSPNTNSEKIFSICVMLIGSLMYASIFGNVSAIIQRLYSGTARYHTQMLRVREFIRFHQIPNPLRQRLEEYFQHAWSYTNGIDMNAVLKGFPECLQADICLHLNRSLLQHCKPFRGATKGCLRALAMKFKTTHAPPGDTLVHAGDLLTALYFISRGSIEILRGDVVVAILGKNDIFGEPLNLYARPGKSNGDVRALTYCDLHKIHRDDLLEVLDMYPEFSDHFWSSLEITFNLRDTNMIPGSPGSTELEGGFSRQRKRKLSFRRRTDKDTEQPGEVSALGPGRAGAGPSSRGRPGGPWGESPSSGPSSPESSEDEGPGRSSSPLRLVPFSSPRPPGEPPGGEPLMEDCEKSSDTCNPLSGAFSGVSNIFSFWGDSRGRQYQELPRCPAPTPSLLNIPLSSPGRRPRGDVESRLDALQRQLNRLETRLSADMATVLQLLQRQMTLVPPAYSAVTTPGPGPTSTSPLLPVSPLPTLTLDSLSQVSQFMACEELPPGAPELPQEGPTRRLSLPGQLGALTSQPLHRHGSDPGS
The target of series [7] is 5-hydroxytryptamine receptor 1B (Homo sapiens) (UniProt P28222). The series is described as follows: Binding affinity to 5HT1B receptor.
Sequence of 5-hydroxytryptamine receptor 1B (Homo sapiens) (P28222 whole entry): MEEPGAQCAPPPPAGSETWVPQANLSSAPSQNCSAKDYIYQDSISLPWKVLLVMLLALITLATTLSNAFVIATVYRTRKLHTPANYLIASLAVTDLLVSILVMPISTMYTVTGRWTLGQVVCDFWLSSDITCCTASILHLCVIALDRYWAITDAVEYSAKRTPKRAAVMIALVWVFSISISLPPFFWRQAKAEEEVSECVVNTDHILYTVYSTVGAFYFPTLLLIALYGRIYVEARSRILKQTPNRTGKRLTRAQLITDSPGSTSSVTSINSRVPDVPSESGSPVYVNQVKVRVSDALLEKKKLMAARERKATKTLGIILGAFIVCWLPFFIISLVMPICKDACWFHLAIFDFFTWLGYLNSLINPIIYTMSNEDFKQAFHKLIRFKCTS
Series [8] deals with Beta-2 adrenergic receptor (Homo sapiens) (UniProt P07550). Put plainly: Binding affinity to beta2 receptor.
Sequence of Beta-2 adrenergic receptor (Homo sapiens) (P07550 whole entry, looked up): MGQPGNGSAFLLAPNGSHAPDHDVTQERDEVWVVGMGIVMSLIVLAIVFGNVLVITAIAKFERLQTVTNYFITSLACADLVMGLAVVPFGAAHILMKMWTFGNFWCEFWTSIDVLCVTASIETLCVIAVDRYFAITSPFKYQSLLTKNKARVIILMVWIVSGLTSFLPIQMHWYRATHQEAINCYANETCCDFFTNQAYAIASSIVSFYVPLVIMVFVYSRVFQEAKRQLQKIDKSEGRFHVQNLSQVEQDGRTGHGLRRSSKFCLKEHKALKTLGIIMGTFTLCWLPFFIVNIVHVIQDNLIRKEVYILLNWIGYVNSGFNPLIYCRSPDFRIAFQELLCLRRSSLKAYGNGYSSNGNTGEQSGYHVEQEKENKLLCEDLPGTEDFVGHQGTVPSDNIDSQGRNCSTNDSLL
Series [9] is described as follows: Ratio of drug level in CSF to free plasma in iv dosed dog. The series is classed as ADME, organism-based, Canis lupus familiaris. The conditions noted are these: in vivo.
For series [10], the target named is 5-hydroxytryptamine receptor 2B (Homo sapiens, UniProt P41595). Put plainly: Agonist activity at human recombinant 5HT2B receptor transfected in CHO K1 cells assessed as calcium mobilisation by FLIPR assay. It counts as functional, cell-based.
Sequence of 5-hydroxytryptamine receptor 2B (P41595 whole entry): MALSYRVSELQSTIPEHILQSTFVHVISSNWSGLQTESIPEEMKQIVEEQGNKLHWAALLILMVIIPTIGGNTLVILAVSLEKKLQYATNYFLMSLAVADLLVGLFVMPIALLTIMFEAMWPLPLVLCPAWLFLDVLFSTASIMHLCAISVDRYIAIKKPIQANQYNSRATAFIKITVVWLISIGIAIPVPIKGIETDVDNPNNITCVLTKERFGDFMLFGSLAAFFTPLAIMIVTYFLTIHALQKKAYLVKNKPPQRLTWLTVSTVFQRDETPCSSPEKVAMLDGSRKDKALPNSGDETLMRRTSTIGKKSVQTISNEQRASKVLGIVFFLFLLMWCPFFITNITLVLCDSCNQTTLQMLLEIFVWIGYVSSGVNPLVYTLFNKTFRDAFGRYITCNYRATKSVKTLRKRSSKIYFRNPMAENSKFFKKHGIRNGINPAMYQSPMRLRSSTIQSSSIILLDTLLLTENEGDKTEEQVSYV
Series [11] concerns the target Muscarinic acetylcholine receptor M3 (Homo sapiens) (UniProt P20309). The series is described as follows: Binding affinity to M3 receptor.
Series [12] addresses 5-hydroxytryptamine receptor 4 (Homo sapiens) (UniProt Q13639). The series is described as follows: Binding affinity to 5HT4E receptor.

pEC50, pKi: −log10 of the molar value.

Sequence of 5-hydroxytryptamine receptor 2A (P28223 whole entry): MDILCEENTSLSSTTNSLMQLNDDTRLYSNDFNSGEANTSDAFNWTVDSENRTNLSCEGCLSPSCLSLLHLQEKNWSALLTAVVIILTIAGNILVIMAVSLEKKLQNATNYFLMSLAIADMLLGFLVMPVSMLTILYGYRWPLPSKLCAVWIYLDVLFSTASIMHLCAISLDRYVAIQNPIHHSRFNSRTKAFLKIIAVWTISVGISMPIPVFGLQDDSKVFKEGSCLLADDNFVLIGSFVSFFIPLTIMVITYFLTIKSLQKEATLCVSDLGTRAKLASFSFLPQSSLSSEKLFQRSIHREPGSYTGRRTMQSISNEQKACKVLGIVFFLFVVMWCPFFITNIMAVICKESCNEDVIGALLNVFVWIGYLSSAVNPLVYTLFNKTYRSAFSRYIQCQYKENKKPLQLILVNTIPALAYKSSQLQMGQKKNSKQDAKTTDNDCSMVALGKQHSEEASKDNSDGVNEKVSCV
Sequence of 5-hydroxytryptamine receptor 4 (Homo sapiens) (Q13639 whole entry): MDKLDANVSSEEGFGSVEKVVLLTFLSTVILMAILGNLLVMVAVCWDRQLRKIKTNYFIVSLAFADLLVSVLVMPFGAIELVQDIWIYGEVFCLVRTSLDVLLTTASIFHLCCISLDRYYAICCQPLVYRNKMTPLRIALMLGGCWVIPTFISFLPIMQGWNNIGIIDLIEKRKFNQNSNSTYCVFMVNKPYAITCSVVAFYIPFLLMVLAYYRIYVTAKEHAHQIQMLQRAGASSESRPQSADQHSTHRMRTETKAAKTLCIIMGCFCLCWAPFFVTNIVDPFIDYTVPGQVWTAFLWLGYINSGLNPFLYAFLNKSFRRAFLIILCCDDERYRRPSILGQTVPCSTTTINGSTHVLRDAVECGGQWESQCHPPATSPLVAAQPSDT
Sequence of Muscarinic acetylcholine receptor M3 (Homo sapiens) (P20309 whole entry, looked up): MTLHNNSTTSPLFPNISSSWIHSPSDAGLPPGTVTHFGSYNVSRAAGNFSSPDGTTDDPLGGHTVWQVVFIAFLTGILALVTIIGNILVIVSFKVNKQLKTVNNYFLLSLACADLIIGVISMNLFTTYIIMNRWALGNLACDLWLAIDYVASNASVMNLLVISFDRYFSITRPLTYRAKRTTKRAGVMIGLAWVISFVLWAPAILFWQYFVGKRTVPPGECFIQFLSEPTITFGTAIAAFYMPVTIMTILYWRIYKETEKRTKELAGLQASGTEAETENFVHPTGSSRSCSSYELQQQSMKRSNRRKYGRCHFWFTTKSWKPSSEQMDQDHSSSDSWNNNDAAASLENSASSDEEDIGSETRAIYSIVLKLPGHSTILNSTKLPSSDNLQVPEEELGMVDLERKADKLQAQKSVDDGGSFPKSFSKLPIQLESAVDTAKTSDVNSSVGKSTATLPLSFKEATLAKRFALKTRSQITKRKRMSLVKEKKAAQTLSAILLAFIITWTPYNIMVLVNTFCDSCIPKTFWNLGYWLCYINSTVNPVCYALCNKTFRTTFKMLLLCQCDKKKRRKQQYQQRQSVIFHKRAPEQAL

As a reminder, the pEC50 is −log10 of the EC50, conventionally taken in molar units. One may read the pKi as the Ki on a negative log10 scale, so that one unit is a factor of ten. Low readings indicate a high Ki, high ones a low Ki. In the case of `C[C@@H]1CNCCN1c1cc(=O)n(C)c(COc2ccccc2C(F)(F)F)n1`, the Activity in series [1] was 20%; in [3], 480 nM; in series [4], above 1 µM; in [7], 210 nM; in series [8], above 1 µM; in series [11], above 1 µM. The same molecule showed an Activity in series [12] above 1 µM. Also, in series [2], the Cp came out at 19 nM. Besides, the values for the pEC50 in [5] and in series [10] were below 5.82 and below 5.00, respectively. Besides, the pKi in series [6] is below 4.89. The Ratio in [9] came out at 0.34.
